What was measured:
[1] = Antiplatelet activity in rabbit platelet rich plasma assessed as inhibition rate of ADP-induced platelet aggregation at 200 uM after 5 mins by aggregometry; type: functional; settings: Oryctolagus cuniculus
Outline: (§1)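 Rabbit platelet-rich plasma obtained by centrifuging blood at 1000 rpm for 5 min. Platelet-poor plasma (3000 rpm, 15 min) served as the reference. Platelets were adjusted to 3×10¹¹/L. PRP was mixed with compound at final levels 400, 200, 100 or 50 and incubated at 37 °C for 5 min before aggregation was read. IC50 was derived by linear regression.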

[2] = Antiplatelet activity in rabbit platelet rich plasma assessed as inhibition rate of ADP-induced platelet aggregation at 100 uM after 5 mins by aggregometry; type: functional; settings: Oryctolagus cuniculus; outline: as §1
[3] = Antiplatelet activity in rabbit platelet rich plasma assessed as inhibition rate of ADP-induced platelet aggregation at 50 uM after 5 mins by aggregometry; type: functional; settings: Oryctolagus cuniculus; outline: as §1
[4] = Antiplatelet activity in rabbit platelet rich plasma assessed as inhibition of ADP-induced platelet aggregation after 5 mins by aggregometry; type: functional; settings: Oryctolagus cuniculus; outline: as §1
ECV-304 [5] = assay: Protection against H2O2-induced toxicity in human ECV304 cells assessed as proliferation rate at 50 uM pretreated for 24 hrs before H2O2 challenge measured after 12 hrs by MTT assay; type: functional; settings: read-out: Activity
Outline: (§2)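 ECV-304 cells were seeded at 6×10³/well and grown to confluence. Cells were pretreated 24 h with compound in DMSO (final ≤0.05%), then given H2O2 (150) for 12 h at 37 °C, 5% CO2. MTT (5 mg/mL) was added for 4 h, formazan dissolved in DMSO, and A570 read. Proliferation rate = [OD(compd)−OD(H2O2)]/[OD(control)−OD(H2O2)]×100%. EC50 was calculated from proliferation rates by formula.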

ECV-304 [6] = assay: Protection against H2O2-induced toxicity in human ECV304 cells assessed as proliferation rate at 25 uM pretreated for 24 hrs before H2O2 challenge measured after 12 hrs by MTT assay; type: functional; settings: read-out: Activity; outline: as §2
ECV-304 [7] = assay: Protection against H2O2-induced toxicity in human ECV304 cells assessed as proliferation rate at 12.5 uM pretreated for 24 hrs before H2O2 challenge measured after 12 hrs by MTT assay; type: functional; settings: read-out: Activity; outline: as §2
ECV-304 [8] = assay: Protection against H2O2-induced toxicity in human ECV304 cells assessed as proliferation rate pretreated for 24 hrs before H2O2 challenge measured after 12 hrs by MTT assay; type: functional, cell-based; outline: as §2
[9] = Antiplatelet activity in rabbit platelet rich plasma assessed as inhibition rate of ADP-induced platelet aggregation at 400 uM after 5 mins by aggregometry; type: functional; settings: Oryctolagus cuniculus; outline: as §1
ECV-304 [10] = assay: Protection against H2O2-induced toxicity in human ECV304 cells assessed as proliferation rate at 100 uM pretreated for 24 hrs before H2O2 challenge measured after 12 hrs by MTT assay; type: functional; settings: read-out: Activity; outline: as §2
ECV-304 [11] = assay: Ratio of Ligustrazine EC50 to compound EC50 for protection against H2O2-induced toxicity in human ECV304 cells pretreated for 24 hrs before H2O2 challenge measured after 12 hrs by MTT assay

SMILES	IC50 [4] [µM]	inhibition at 200 µM [1] [%]	inhibition at 100 µM [2] [%]	inhibition at 50 µM [3] [%]	growth at 50 µM (ECV-304 [5]) [%]	growth at 25 µM (ECV-304 [6]) [%]	growth at 12.5 µM (ECV-304 [7]) [%]	EC50 (ECV-304 [8]) [µM]	inhibition at 400 µM [9] [%]	growth at 100 µM (ECV-304 [10]) [%]	EC50 ratio (TMP/compound) (ECV-304 [11])
Cc1nc(C)c(COc2cccc(/C=C/C(=O)O)c2)nc1C	161	57.2	46.6	30	473	378	306	20	60.8	175	30
Cc1nc(C)c(COc2c(Br)cc(Br)cc2/C=C/C(=O)O)nc1C	1310	33.1	20	18.1	48.5	4.21	-22.3	155	37.4	-24.8	
Cc1nc(C)c(COc2ccc(Cl)cc2/C=C/C(=O)O)nc1C	1050	45.6	38.4	24.7	-153	-44	-98.3	9300	67		
COc1cc(/C=C/C(=O)O)cc(OC)c1OCc1nc(C)c(C)nc1C	182	47.3	41	33	-95.9	-33.8	-74.6	3530	64.3	-132	
Cc1nc(C)c(COc2c(Br)cc(/C=C/C(=O)O)cc2Br)nc1C	1290	38.6	62.8	5.3	-113	-104	-83.8	3280	55.4	-85.8	
COc1cc(/C=C/C(=O)O)ccc1OCc1nc(C)c(C)nc1C	157	51.9	47	17.5	-17.8	-22.4	-12.5	295	73.2	-19.6	
Cc1nc(C)c(COc2ccc(/C=C/C(=O)O)cc2)nc1C	1400	29	13.4	18.8	90.4	2.01	-55	86	27.6	46.6	
CCOC(=O)/C=C/c1cc(Br)c(OCc2nc(C)c(C)nc2C)c(Br)c1	> 2000	16.3	10.7	6.77	66.1	57	-130	1970	20.7		
CCOC(=O)/C=C/c1cc(OC)c(OCc2nc(C)c(C)nc2C)c(OC)c1	631	38.5	35	31	-94.2	-81.9	-31.1	2310	48.1	-180	
Cc1nc(C)c(COc2ccc(/C=C/C(=O)O)cc2O)nc1C	176	60	11.8	3.46	157	131	15.3	46	87	170	
O=C(O)/C=C/c1ccc(Cn2ccnc2)cc1 [OZAGREL]	360	45.4	27.3	23.3					55.3		
Cc1nc(C)c(C)nc1C [LIGUSTRAZINE]					22.1	12.7	10.4	600		42.8	

Second part, led by results:

IC50 [4] [µM]	SMILES	inhibition at 200 µM [1] [%]	inhibition at 100 µM [2] [%]	inhibition at 50 µM [3] [%]	growth at 50 µM (ECV-304 [5]) [%]	growth at 25 µM (ECV-304 [6]) [%]	growth at 12.5 µM (ECV-304 [7]) [%]	EC50 (ECV-304 [8]) [µM]	inhibition at 400 µM [9] [%]	growth at 100 µM (ECV-304 [10]) [%]	EC50 ratio (TMP/compound) (ECV-304 [11])
> 2000	CCOC(=O)/C=C/c1cc(Br)cc(Br)c1OCc1nc(C)c(C)nc1C	15.8	13.5	9.8	73.9	-6.88	-25.7	1590	16.1		
449	CCOC(=O)/C=C/c1ccc(OCc2nc(C)c(C)nc2C)c(OC)c1	40.2	36.9	26.2	50.9	43.5	29.5	109	49.5	70.2	
> 2000	CCOC(=O)/C=C/c1cc(Cl)ccc1OCc1nc(C)c(C)nc1C	14.5	11.3	7.66	-186	-94.4	-0.46	16900	18.7		
54	Cc1nc(C)c(COc2ccccc2/C=C/C(=O)O)nc1C	70.2	62.3	46.1	237	370	183	499	76.8	-34.6	
628	CCOC(=O)/C=C/c1cccc(OCc2nc(C)c(C)nc2C)c1	34.8	29.4	14.5	278	-180	-1.52	4330	43		
> 2000	CCOC(=O)/C=C/c1cccc(OC)c1OCc1nc(C)c(C)nc1C	12.5	10.5	6.97	16.6	58.7	-92.5	3040	28.1		
522	COc1cccc(/C=C/C(=O)O)c1OCc1nc(C)c(C)nc1C	28.4	26.1	8.97	50.3	-0.71	-164	3590	47.6		
1380	CCOC(=O)/C=C/c1ccc(OCc2nc(C)c(C)nc2C)c(O)c1	25.7	23	13.9	10.3	-8.45	-18.7	139	41.8	37.3	
> 2000	CCOC(=O)/C=C/c1ccc(OCc2nc(C)c(C)nc2C)cc1	15.5	11.9	9.8	-6.36	-10.8	-1.79	206	22.7	-7.56	
502	CCOC(=O)/C=C/c1ccccc1OCc1nc(C)c(C)nc1C	33.4	30.1	16.4	327	-109	-1.24	1540	48.1		

Source: ChEMBL document CHEMBL1909548, “Ligustrazine derivatives. Part 5: design, synthesis and biological evaluation of novel ligustrazinyloxy-cinnamic acid derivatives as potent cardiovascular agents” (Eur J Med Chem, 2011)
